ChEMBL document CHEMBL1949561, “Synthesis and triplex-forming ability of oligonucleotides bearing 1-substituted 1H-1,2,3-triazole nucleobases” (Bioorg Med Chem, 2011)

Key:
Format in all cases: nucleic-acid assay
Nucleic Acid [1] = assay: Binding affinity to 5'-GCTAAAAAGATAGAGAGATCG-3'/5'- CGATCTCTCTATCTTTTTAGC-3' double stranded DNA assessed as melting temperature at 1.5 uM in sodium phosphate buffer at pH 7 by UV spectrophotometric analysis
Summary of the method: (§1)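 UV melting of triplexes between each modified TFO and the 21-bp duplex target, in 7 mM sodium phosphate buffer (pH 7.0), 140 mM KCl and 10 mM MgCl₂. Each oligonucleotide at 1.5 µM final. Absorbance followed at 260 nm from 5 °C to 85 °C, scanned at 0.5 °C/min, to give Tm.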

Nucleic Acid [2] = assay: Binding affinity to5'-GCTAAAAAGACAGAGAGATCG-3'/5'- CGATCTCTCTGTCTTTTTAGC-3' double stranded DNA assessed as melting temperature at 1.5 uM in sodium phosphate buffer at pH 7 by UV spectrophotometric analysis; summary of the method: as §1
Nucleic Acid [3] = assay: Binding affinity to 5'-GCTAAAAAGAAAGAGAGATCG-3'/5'- CGATCTCTCTTTCTTTTTAGC-3' double stranded DNA assessed as melting temperature at 1.5 uM in sodium phosphate buffer at pH 7 by UV spectrophotometric analysis; summary of the method: as §1
Nucleic Acid [4] = assay: Binding affinity to 5'-GCTAAAAAGACAGAGAGATCG-3'/5'- CGATCTCTCTGTCTTTTTAGC-3' double stranded DNA assessed as change in melting temperature at 1.5 uM in sodium phosphate buffer at pH 7 by UV spectrophotometric analysis
Nucleic Acid [5] = assay: Binding affinity to 5'-GCTAAAAAGAGAGAGAGATCG-3'/5'- CGATCTCTCTCTCTTTTTAGC-3' double stranded DNA assessed as melting temperature at 1.5 uM in sodium phosphate buffer at pH 7 by UV spectrophotometric analysis; summary of the method: as §1
Nucleic Acid [6] = assay: Binding affinity to 5'-GCTAAAAAGAAAGAGAGATCG-3'/5'- CGATCTCTCTTTCTTTTTAGC-3' double stranded DNA assessed as melting temperature at 1.9 uM in sodium cacodylate buffer at pH 6.8 by UV spectrophotometric analysis
Summary of the method: (§2)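 Each oligonucleotide at 1.9 µM final. Absorbance at 260 nm recorded from 5 °C to 85 °C at 0.5 °C/min; Tm taken from the melting profile.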

Nucleic Acid [7] = assay: Binding affinity to 5'-GCTAAAAAGACAGAGAGATCG-3'/5'- CGATCTCTCTGTCTTTTTAGC-3' double stranded DNA assessed as melting temperature at 1.9 uM in sodium cacodylate buffer at pH 6.8 by UV spectrophotometric analysis; summary of the method: as §2
Nucleic Acid [8] = assay: Binding affinity to 5'-GCTAAAAAGAGAGAGAGATCG-3'/5'- CGATCTCTCTCTCTTTTTAGC-3' double stranded DNA assessed as melting temperature at 1.9 uM in sodium cacodylate buffer at pH 6.8 by UV spectrophotometric analysis; summary of the method: as §2
Nucleic Acid [9] = assay: Binding affinity to 5'-GCTAAAAAGATAGAGAGATCG-3'/5'- CGATCTCTCTATCTTTTTAGC-3' double stranded DNA assessed as melting temperature at 1.9 uM in sodium cacodylate buffer at pH 6.8 by UV spectrophotometric analysis; summary of the method: as §2

Q: With `Cc1cn([C@H]2C[C@H](OP(=O)(O)OC[C@H]3O[C@@H](n4cc(C)c(=O)[nH]c4=O)C[C@@H]3OP(=O)(O)OC[C@H]3O[C@@H](n4cc(C)c(N)nc4=O)C[C@@H]3OP(=O)(O)OC[C@H]3O[C@@H](n4cc(C)c(=O)[nH]c4=O)C[C@@H]3OP(=O)(O)OC[C@H]3O[C@@H](n4cc(C)c(N)nc4=O)C[C@@H]3OP(=O)(O)OC[C@H]3O[C@@H](n4cc(C)c(=O)[nH]c4=O)C[C@@H]3OP(=O)(O)OC[C@H]3O[C@@H](c4cn(-c5ccc(C(=O)O)cc5)nn4)C[C@@H]3OP(=O)(O)OC[C@H]3O[C@@H](n4cc(C)c(=O)[nH]c4=O)C[C@@H]3OP(=O)(O)OC[C@H]3O[C@@H](n4cc(C)c(N)nc4=O)C[C@@H]3OP(=O)(O)OC[C@H]3O[C@@H](n4cc(C)c(=O)[nH]c4=O)C[C@@H]3OP(=O)(O)OC[C@H]3O[C@@H](n4cc(C)c(=O)[nH]c4=O)C[C@@H]3OP(=O)(O)OC[C@H]3O[C@@H](n4cc(C)c(=O)[nH]c4=O)C[C@@H]3OP(=O)(O)OC[C@H]3O[C@@H](n4cc(C)c(=O)[nH]c4=O)C[C@@H]3OP(=O)(O)OC[C@H]3O[C@@H](n4cc(C)c(=O)[nH]c4=O)C[C@@H]3O)[C@@H](COP(=O)(O)O[C@H]3C[C@H](n4cc(C)c(=O)[nH]c4=O)O[C@@H]3CO)O2)c(=O)nc1N` as the molecule, how does the Tm (Nucleic Acid [1]) read?
A: < 10 °C

Q: What about the Tm (Nucleic Acid [2]) of the same molecule?
A: 21 °C

Q: And the Tm (Nucleic Acid [3])?
A: < 10 °C

Q: And the ΔTm (Nucleic Acid [4])?
A: 11 °C

Q: What about the Tm (Nucleic Acid [5]) of the same molecule?
A: < 10 °C

Q: Which results are given for `Cc1cn([C@H]2C[C@H](OP(=O)(O)OC[C@H]3O[C@@H](n4cc(C)c(=O)[nH]c4=O)C[C@@H]3OP(=O)(O)OC[C@H]3O[C@@H](n4cc(C)c(N)nc4=O)C[C@@H]3OP(=O)(O)OC[C@H]3O[C@@H](n4cc(C)c(=O)[nH]c4=O)C[C@@H]3OP(=O)(O)OC[C@H]3O[C@@H](n4cc(C)c(N)nc4=O)C[C@@H]3OP(=O)(O)OC[C@H]3O[C@@H](n4cc(C)c(=O)[nH]c4=O)C[C@@H]3OP(=O)(O)OC[C@H]3O[C@@H](c4cn(-c5ccc(NC(N)=O)cc5)nn4)C[C@@H]3OP(=O)(O)OC[C@H]3O[C@@H](n4cc(C)c(=O)[nH]c4=O)C[C@@H]3OP(=O)(O)OC[C@H]3O[C@@H](n4cc(C)c(N)nc4=O)C[C@@H]3OP(=O)(O)OC[C@H]3O[C@@H](n4cc(C)c(=O)[nH]c4=O)C[C@@H]3OP(=O)(O)OC[C@H]3O[C@@H](n4cc(C)c(=O)[nH]c4=O)C[C@@H]3OP(=O)(O)OC[C@H]3O[C@@H](n4cc(C)c(=O)[nH]c4=O)C[C@@H]3OP(=O)(O)OC[C@H]3O[C@@H](n4cc(C)c(=O)[nH]c4=O)C[C@@H]3OP(=O)(O)OC[C@H]3O[C@@H](n4cc(C)c(=O)[nH]c4=O)C[C@@H]3O)[C@@H](COP(=O)(O)O[C@H]3C[C@H](n4cc(C)c(=O)[nH]c4=O)O[C@@H]3CO)O2)c(=O)nc1N`?
A: Tm (Nucleic Acid [1]): 13 °C; Tm (Nucleic Acid [6]): 18 °C; Tm (Nucleic Acid [7]): 29 °C; Tm (Nucleic Acid [8]): 17 °C; Tm (Nucleic Acid [2]): 24 °C; Tm (Nucleic Acid [3]): 12 °C; ΔTm (Nucleic Acid [4]): 11 °C; Tm (Nucleic Acid [5]): 13 °C; Tm (Nucleic Acid [9]): 18 °C

Q: How did the Tm (Nucleic Acid [1]) turn out when `Cc1cn([C@H]2C[C@H](OP(=O)(O)OC[C@H]3O[C@@H](n4cc(C)c(=O)[nH]c4=O)C[C@@H]3OP(=O)(O)OC[C@H]3O[C@@H](n4cc(C)c(N)nc4=O)C[C@@H]3OP(=O)(O)OC[C@H]3O[C@@H](n4cc(C)c(=O)[nH]c4=O)C[C@@H]3OP(=O)(O)OC[C@H]3O[C@@H](n4cc(C)c(N)nc4=O)C[C@@H]3OP(=O)(O)OC[C@H]3O[C@@H](n4cc(C)c(=O)[nH]c4=O)C[C@@H]3OP(=O)(O)OC[C@H]3O[C@@H](n4cc(C)c(=O)[nH]c4=O)C[C@@H]3OP(=O)(O)OC[C@H]3O[C@@H](n4cc(C)c(=O)[nH]c4=O)C[C@@H]3OP(=O)(O)OC[C@H]3O[C@@H](n4cc(C)c(N)nc4=O)C[C@@H]3OP(=O)(O)OC[C@H]3O[C@@H](n4cc(C)c(=O)[nH]c4=O)C[C@@H]3OP(=O)(O)OC[C@H]3O[C@@H](n4cc(C)c(=O)[nH]c4=O)C[C@@H]3OP(=O)(O)OC[C@H]3O[C@@H](n4cc(C)c(=O)[nH]c4=O)C[C@@H]3OP(=O)(O)OC[C@H]3O[C@@H](n4cc(C)c(=O)[nH]c4=O)C[C@@H]3OP(=O)(O)OC[C@H]3O[C@@H](n4cc(C)c(=O)[nH]c4=O)C[C@@H]3O)[C@@H](COP(=O)(O)O[C@H]3C[C@H](n4cc(C)c(=O)[nH]c4=O)O[C@@H]3CO)O2)c(=O)nc1N` was run?
A: 17 °C

Q: What about the Tm (Nucleic Acid [6]) of the same molecule?
A: 45 °C

Q: And the Tm (Nucleic Acid [7])?
A: 28 °C

Q: And the Tm (Nucleic Acid [8])?
A: 22 °C

Q: And the Tm (Nucleic Acid [2])?
A: 25 °C

Q: And the Tm (Nucleic Acid [3])?
A: 44 °C

Q: What about the Tm (Nucleic Acid [5]) of the same molecule?
A: 20 °C

Q: And the Tm (Nucleic Acid [9])?
A: 21 °C

Q: With `Cc1cn([C@H]2C[C@H](OP(=O)(O)OC[C@H]3O[C@@H](n4cc(C)c(=O)[nH]c4=O)C[C@@H]3OP(=O)(O)OC[C@H]3O[C@@H](n4cc(C)c(N)nc4=O)C[C@@H]3OP(=O)(O)OC[C@H]3O[C@@H](n4cc(C)c(=O)[nH]c4=O)C[C@@H]3OP(=O)(O)OC[C@H]3O[C@@H](n4cc(C)c(N)nc4=O)C[C@@H]3OP(=O)(O)OC[C@H]3O[C@@H](n4cc(C)c(=O)[nH]c4=O)C[C@@H]3OP(=O)(O)OC[C@H]3O[C@@H](c4cn(-c5cccc(C(=O)O)c5)nn4)C[C@@H]3OP(=O)(O)OC[C@H]3O[C@@H](n4cc(C)c(=O)[nH]c4=O)C[C@@H]3OP(=O)(O)OC[C@H]3O[C@@H](n4cc(C)c(N)nc4=O)C[C@@H]3OP(=O)(O)OC[C@H]3O[C@@H](n4cc(C)c(=O)[nH]c4=O)C[C@@H]3OP(=O)(O)OC[C@H]3O[C@@H](n4cc(C)c(=O)[nH]c4=O)C[C@@H]3OP(=O)(O)OC[C@H]3O[C@@H](n4cc(C)c(=O)[nH]c4=O)C[C@@H]3OP(=O)(O)OC[C@H]3O[C@@H](n4cc(C)c(=O)[nH]c4=O)C[C@@H]3OP(=O)(O)OC[C@H]3O[C@@H](n4cc(C)c(=O)[nH]c4=O)C[C@@H]3O)[C@@H](COP(=O)(O)O[C@H]3C[C@H](n4cc(C)c(=O)[nH]c4=O)O[C@@H]3CO)O2)c(=O)nc1N` as the molecule, how does the Tm (Nucleic Acid [1]) read?
A: 15 °C

Q: And the Tm (Nucleic Acid [2])?
A: 22 °C

Q: What about the Tm (Nucleic Acid [3]) of the same molecule?
A: < 10 °C

Q: And the Tm (Nucleic Acid [5])?
A: < 10 °C

Q: What does the source list for `Cc1ccc(-n2cc([C@H]3C[C@H](OP(=O)(O)OC[C@H]4O[C@@H](n5cc(C)c(=O)[nH]c5=O)C[C@@H]4OP(=O)(O)OC[C@H]4O[C@@H](n5cc(C)c(N)nc5=O)C[C@@H]4OP(=O)(O)OC[C@H]4O[C@@H](n5cc(C)c(=O)[nH]c5=O)C[C@@H]4OP(=O)(O)OC[C@H]4O[C@@H](n5cc(C)c(=O)[nH]c5=O)C[C@@H]4OP(=O)(O)OC[C@H]4O[C@@H](n5cc(C)c(=O)[nH]c5=O)C[C@@H]4OP(=O)(O)OC[C@H]4O[C@@H](n5cc(C)c(=O)[nH]c5=O)C[C@@H]4OP(=O)(O)OC[C@H]4O[C@@H](n5cc(C)c(=O)[nH]c5=O)C[C@@H]4O)[C@@H](COP(=O)(O)O[C@H]4C[C@H](n5cc(C)c(=O)[nH]c5=O)O[C@@H]4COP(=O)(O)O[C@H]4C[C@H](n5cc(C)c(N)nc5=O)O[C@@H]4COP(=O)(O)O[C@H]4C[C@H](n5cc(C)c(=O)[nH]c5=O)O[C@@H]4COP(=O)(O)O[C@H]4C[C@H](n5cc(C)c(N)nc5=O)O[C@@H]4COP(=O)(O)O[C@H]4C[C@H](n5cc(C)c(=O)[nH]c5=O)O[C@@H]4COP(=O)(O)O[C@H]4C[C@H](n5cc(C)c(N)nc5=O)O[C@@H]4COP(=O)(O)O[C@H]4C[C@H](n5cc(C)c(=O)[nH]c5=O)O[C@@H]4CO)O3)nn2)cc1`?
A: Tm (Nucleic Acid [1]): 13 °C; Tm (Nucleic Acid [2]): 21 °C; Tm (Nucleic Acid [3]): < 10 °C; Tm (Nucleic Acid [5]): < 10 °C

Q: Which Tm (Nucleic Acid [1]) does the source give for `Cc1cn([C@H]2C[C@H](OP(=O)(O)OC[C@H]3O[C@@H](n4cc(C)c(=O)[nH]c4=O)C[C@@H]3OP(=O)(O)OC[C@H]3O[C@@H](n4cc(C)c(N)nc4=O)C[C@@H]3OP(=O)(O)OC[C@H]3O[C@@H](n4cc(C)c(=O)[nH]c4=O)C[C@@H]3OP(=O)(O)OC[C@H]3O[C@@H](n4cc(C)c(N)nc4=O)C[C@@H]3OP(=O)(O)OC[C@H]3O[C@@H](n4cc(C)c(=O)[nH]c4=O)C[C@@H]3OP(=O)(O)OC[C@H]3O[C@@H](c4cn(C56CC7CC(CC(C7)C5)C6)nn4)C[C@@H]3OP(=O)(O)OC[C@H]3O[C@@H](n4cc(C)c(=O)[nH]c4=O)C[C@@H]3OP(=O)(O)OC[C@H]3O[C@@H](n4cc(C)c(N)nc4=O)C[C@@H]3OP(=O)(O)OC[C@H]3O[C@@H](n4cc(C)c(=O)[nH]c4=O)C[C@@H]3OP(=O)(O)OC[C@H]3O[C@@H](n4cc(C)c(=O)[nH]c4=O)C[C@@H]3OP(=O)(O)OC[C@H]3O[C@@H](n4cc(C)c(=O)[nH]c4=O)C[C@@H]3OP(=O)(O)OC[C@H]3O[C@@H](n4cc(C)c(=O)[nH]c4=O)C[C@@H]3OP(=O)(O)OC[C@H]3O[C@@H](n4cc(C)c(=O)[nH]c4=O)C[C@@H]3O)[C@@H](COP(=O)(O)O[C@H]3C[C@H](n4cc(C)c(=O)[nH]c4=O)O[C@@H]3CO)O2)c(=O)nc1N` here?
A: 11 °C

Q: And the Tm (Nucleic Acid [2])?
A: 17 °C

Q: And the Tm (Nucleic Acid [3])?
A: < 10 °C

Q: What about the Tm (Nucleic Acid [5]) of the same molecule?
A: < 10 °C
